Data on 5 compounds can be found in PubChem BioAssay AID1899 (The Scripps Research Institute Molecular Screening Center, 2009).

In all, about 300,000 compounds went through this assay and about 1,000 (0.33%) were called active. Many of the other results were omitted from the sample, so actives are more common in it than they were. Unmarked numbers belong to inactive results.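 Rule for the calls: active = inhibition above the mean of all tested compounds plus 3 SD, set per screening campaign (cut at about 45% in these data); inactive = the rest.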

In the experiment the test system is HCV core protein (residues 1-106) dimerization. As to the kind of experiment: blockers of core106 self-association – biochemical, TR-FRET, high-throughput, primary screen (AID 1899). Conditions: TR-FRET GST/Flag-core106 dimerization, 1536-well; at 5 µM; stronger effect = higher value. Summed up:
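Assay system: tagged HCV core106 pair (GST and Flag); medium: KF-containing HEPES buffer, pH 7.45, DTT, CHAPS, BSA; also added: Eu donor and XL665 acceptor anti-tag antibodies; dosing: 5 µM single dose; timing: compound-protein-antibody incubation 4 h at 22.5 °C; signal: TR-FRET 671 and 617 nm emission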
(TR-FRET usually uses a lanthanide donor and a delayed reading to cut background.)
As for `Cc1cccc(N2C(=O)NC(=O)/C(=C\c3cnn(-c4ccccc4)c3)C2=O)c1`, the inhibition (commonly the drop in the measured response relative to a control, in per cent) was 46.9% (active).

As to `CN1C2C=C(N(C(=O)c3ccc(Cl)cc3)c3ccccc3)CC1CC2` (stereo not given), the inhibition was -2.38%. Regarding `CSC1=NP(=S)(SC)N(C)c2nc3n(c21)CCC3` (stereo not given), the inhibition was 8.93%. As for `O=C1NC(=O)N(c2ccccc2)C(=O)/C1=C/c1ccc([N+](=O)[O-])s1`, the inhibition is -5.13%. Turning to `COc1cccc(N2C(=O)NC(=O)/C(=C\c3cn(C)c4ccccc34)C2=O)c1`, the inhibition is -2.56%.
